Measured values reported in ChEMBL document CHEMBL4321823, “Benzyl Phenylsemicarbazides: A Chemistry-Driven Approach Leading to G Protein-Biased Dopamine D4 Receptor Agonists with High Subtype Selectivity” (J Med Chem, 2019).

Legend:
Format in all cases: cell-based
D(2) dopamine receptor [1] = target: T1, D(2) dopamine receptor (Homo sapiens, UniProt P14416); experiment: Displacement of [3H] Spiperone from human D2L receptor expressed in CHO cells by competitive radioligand binding assay
D(2) dopamine receptor [2] = target: T1, D(2) dopamine receptor; experiment: Displacement of [3H] Spiperone from human D2S receptor expressed in CHO cells by competitive radioligand binding assay
D(3) dopamine receptor = D(3) dopamine receptor (Homo sapiens, UniProt P35462); experiment: Displacement of [3H] Spiperone from human D3 receptor expressed in CHO cells by competitive radioligand binding assay
Sequence of D(3) dopamine receptor (P35462 whole entry): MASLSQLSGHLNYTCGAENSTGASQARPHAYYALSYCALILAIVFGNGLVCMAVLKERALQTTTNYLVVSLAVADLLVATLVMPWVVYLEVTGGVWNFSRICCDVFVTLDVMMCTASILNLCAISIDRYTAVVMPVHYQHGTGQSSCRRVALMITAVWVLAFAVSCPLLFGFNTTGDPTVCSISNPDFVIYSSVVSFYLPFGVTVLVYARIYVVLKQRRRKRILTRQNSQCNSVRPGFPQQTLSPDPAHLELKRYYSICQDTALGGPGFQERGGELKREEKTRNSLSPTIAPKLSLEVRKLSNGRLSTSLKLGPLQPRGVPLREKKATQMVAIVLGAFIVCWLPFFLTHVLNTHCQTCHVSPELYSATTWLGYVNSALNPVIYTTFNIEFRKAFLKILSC

D(4) dopamine receptor = target: T2, D(4) dopamine receptor (Homo sapiens, UniProt P21917); experiment: Displacement of [3H] Spiperone from human D4.4 receptor expressed in CHO cells by competitive radioligand binding assay
T2 sequence (P21917 whole entry): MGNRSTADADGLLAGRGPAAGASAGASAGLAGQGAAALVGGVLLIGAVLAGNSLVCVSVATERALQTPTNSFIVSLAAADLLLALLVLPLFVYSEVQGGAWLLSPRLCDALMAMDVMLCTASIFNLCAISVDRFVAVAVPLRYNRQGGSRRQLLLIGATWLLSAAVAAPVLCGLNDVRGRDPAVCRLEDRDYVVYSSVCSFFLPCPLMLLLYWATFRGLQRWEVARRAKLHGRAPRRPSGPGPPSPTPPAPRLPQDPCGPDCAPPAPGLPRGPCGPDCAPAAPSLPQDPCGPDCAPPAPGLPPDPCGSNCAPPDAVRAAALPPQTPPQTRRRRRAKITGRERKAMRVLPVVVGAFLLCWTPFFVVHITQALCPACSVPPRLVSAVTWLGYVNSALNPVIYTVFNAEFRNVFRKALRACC

Homo sapiens [3] = species on record: Homo sapiens; experiment: Selectivity index, ratio of Ki for displacement of [3H] Spiperone from human D2L receptor expressed in CHO cells to Ki for displacement of [3H] Spiperone from human D4.4 receptor expressed in CHO cells
Outline: (§1)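 Competition binding against [3H]spiperone on membranes of CHO cells stably expressing cloned human D2L, D2S, D3 or D4.4 receptors. Ki from monophasic curve fits; mean ± SEM of three to seven experiments, each in triplicate. Selectivity calculated as Ki(D2L, D2S or D3) divided by Ki(D4.4).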

Homo sapiens [4] = species on record: Homo sapiens; experiment: Selectivity index, ratio of Ki for displacement of [3H] Spiperone from human D2S receptor expressed in CHO cells to Ki for displacement of [3H] Spiperone from human D4.4 receptor expressed in CHO cells; outline: as §1
Homo sapiens [5] = species on record: Homo sapiens; experiment: Selectivity index, ratio of Ki for displacement of [3H] Spiperone from human D3 receptor expressed in CHO cells to Ki for displacement of [3H] Spiperone from human D4.4 receptor expressed in CHO cells; outline: as §1

T1 sequence (P14416 whole entry): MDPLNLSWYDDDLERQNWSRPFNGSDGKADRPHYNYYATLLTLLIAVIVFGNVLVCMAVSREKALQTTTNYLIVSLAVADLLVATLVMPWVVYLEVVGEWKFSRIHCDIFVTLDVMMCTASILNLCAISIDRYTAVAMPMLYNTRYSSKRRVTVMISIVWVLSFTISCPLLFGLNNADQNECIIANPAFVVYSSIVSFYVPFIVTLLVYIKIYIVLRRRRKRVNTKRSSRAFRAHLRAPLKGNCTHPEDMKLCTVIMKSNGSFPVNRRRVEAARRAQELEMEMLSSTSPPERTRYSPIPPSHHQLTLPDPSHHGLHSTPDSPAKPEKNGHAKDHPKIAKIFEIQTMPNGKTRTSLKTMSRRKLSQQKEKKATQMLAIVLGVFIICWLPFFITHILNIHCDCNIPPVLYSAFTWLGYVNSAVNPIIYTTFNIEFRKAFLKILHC

Row | SMILES | Ki (D(2) dopamine receptor [1]) [nM] | Ki (D(2) dopamine receptor [2]) [nM] | Ki (D(3) dopamine receptor) [nM] | Ki (D(4) dopamine receptor) [nM] | Ratio Ki (Homo sapiens [3]) | Ratio Ki (Homo sapiens [4]) | Ratio Ki (Homo sapiens [5])
1 | COc1ccccc1N1CCN(CCCNC(=O)NN(Cc2ccccc2)c2ccc(Cl)cc2Cl)CC1 | 35 | 24 | 61 | 15 | 2.3 | 1.6 | 4
2 | O=C(NCCCN1CCN(c2ccc(Cl)cc2)CC1)NN(Cc1ccccc1)c1ccccc1 | 640 | 410 | 1100 | 9.7 | 66 | 42 | 110
3 | COc1ccccc1N1CCN(CCNC(=O)NN(Cc2ccccc2)c2ccc(F)cc2)CC1 | 100 | 71 | 700 | 9 | 11 | 7.9 | 78
4 | COc1ccccc1N1CCN(CCCNC(=O)NN(Cc2ccccc2)c2ccc(Br)cc2)CC1 | 55 | 34 | 130 | 3.4 | 16 | 10 | 38
5 | O=C(NCCCN1CCN(c2ccc(Cl)cc2)CC1)NN(Cc1ccc(F)cc1)c1ccccc1 | 500 | 380 | 850 | 17 | 29 | 22 | 50
6 | COc1ccccc1N1CCN(CCCNC(=O)NN(Cc2ccccc2F)c2ccc(F)cc2)CC1 | 92 | 47 | 160 | 3.6 | 26 | 13 | 44
7 | O=C(NCCCN1CCN(c2ccc(Br)cc2)CC1)NN(Cc1ccc(F)cc1)c1ccccc1 | 790 | 620 | 1400 | 46 | 17 | 13 | 30
8 | Cc1cccc(C(=O)NCN2CCN(c3ccccc3C#N)CC2)c1 [PD-168,077] | 2300 | 1100 | 4700 |  |  |  | 
9 | O=C(NCCCN1CCN(c2ncccn2)CC1)NN(Cc1ccccc1)c1ccccc1 | 580 | 440 | 2000 | 18 | 32 | 24 | 110
10 | COc1ccc(N(Cc2ccccc2F)NC(=O)NCCCN2CCN(c3ccccc3OC)CC2)cc1 | 42 | 19 | 76 | 2.6 | 16 | 7.3 | 29
11 | COc1ccccc1N1CCN(CCNC(=O)/N=N/c2ccc(F)cc2)CC1 | 270 | 140 | 120 | 36 | 7.5 | 3.9 | 3.3
12 | O=C(NCCN1CCN(c2ccc(Br)cc2)CC1)NN(Cc1ccccc1)c1ccccc1 | 390 | 430 | 1800 | 28 | 14 | 15 | 64
13 | COc1ccccc1N1CCN(CCCNC(=O)NN(Cc2ccc(F)cc2)c2ccc(F)cc2)CC1 | 77 | 30 | 85 | 4.6 | 17 | 6.5 | 18
14 | O=C(NCCCN1CCN(c2ncccn2)CC1)NN(Cc1ccc(F)cc1)c1ccccc1 | 430 | 310 | 1900 | 19 | 23 | 16 | 100
15 | COc1ccccc1N1CCN(CCCNC(=O)NN(Cc2ccc(C#N)cc2)c2ccc(Cl)cc2Cl)CC1 | 150 | 94 | 280 | 12 | 13 | 7.8 | 23
16 | COc1ccc(N(Cc2cccc(OC)c2)NC(=O)NCCCN2CCN(c3ccccc3OC)CC2)cc1 | 150 | 110 | 320 | 33 | 4.5 | 3.3 | 9.7
17 | COc1ccccc1N1CCN(CCCNC(=O)NN(Cc2ccccc2F)c2ccc(Br)cc2)CC1 | 45 | 22 | 92 | 3.3 | 14 | 6.7 | 28
18 | COc1ccccc1N1CCN(CCCNC(=O)NN(Cc2ccccc2)c2ccc(Cl)cc2)CC1 | 32 | 23 | 130 | 2.9 | 11 | 7.9 | 45

Row | SMILES | Ki (D(2) dopamine receptor [1]) [nM] | Ki (D(2) dopamine receptor [2]) [nM] | Ki (D(3) dopamine receptor) [nM] | Ki (D(4) dopamine receptor) [nM] | Ratio Ki (Homo sapiens [3]) | Ratio Ki (Homo sapiens [4]) | Ratio Ki (Homo sapiens [5])
19 | O=C(NCCCN1CCN(c2ccc(I)cc2)CC1)NN(Cc1ccccc1)c1ccccc1 | 690 | 670 | 1300 | 21 | 33 | 32 | 62
20 | COc1ccc(N(Cc2ccc(F)cc2)NC(=O)NCCCN2CCN(c3ccccc3OC)CC2)cc1 | 160 | 110 | 400 | 2.9 | 55 | 38 | 140
21 | COc1ccccc1N1CCN(CCCNC(=O)NN(Cc2ccc(-c3ccccc3)cc2)c2ccc(F)cc2)CC1 | 140 | 42 | 110 | 5.9 | 24 | 7.1 | 19
22 | COc1ccccc1N1CCN(CCCNC(=O)NN(Cc2ccccc2F)c2ccc(Cl)cc2)CC1 | 41 | 26 | 95 | 2.6 | 16 | 10 | 36
23 | COc1ccccc1N1CCN(CCCNC(=O)/N=N/c2ccc(F)cc2)CC1 | 110 | 51 | 140 | 20 | 5.5 | 2.6 | 7
24 | COc1cccc(CN(NC(=O)NCCCN2CCN(c3ccccc3OC)CC2)c2ccc(F)cc2)c1 | 110 | 62 | 150 | 5.9 | 19 | 11 | 25
25 | COc1ccccc1N1CCN(CCCNC(=O)NN(Cc2cccc(F)c2)c2ccc(F)cc2)CC1 | 73 | 46 | 88 | 3.8 | 19 | 12 | 23
26 | C=C(C)CN(NC(=O)NCCCN1CCN(c2ccccc2OC)CC1)c1ccc(OC)cc1 | 210 | 300 | 860 | 64 | 3.3 | 4.7 | 13
27 | COc1ccc(N(Cc2ccccc2)NC(=O)NCCCN2CCN(c3ccccc3OC)CC2)cc1 | 45 | 19 | 120 | 1.7 | 26 | 11 | 71
28 | COc1ccc(N(Cc2cccc(F)c2)NC(=O)NCCCN2CCN(c3ccccc3OC)CC2)cc1 | 59 | 35 | 86 | 6.2 | 10 | 5.6 | 14
29 | O=C(NCCCN1CCN(c2ccc(Br)cc2)CC1)NN(Cc1ccccc1)c1ccccc1 |  |  | 1500 | 14 |  |  | 
30 | COc1ccc(N(Cc2ccc(C#N)cc2)NC(=O)NCCCN2CCN(c3ccccc3OC)CC2)cc1 | 250 | 110 | 220 | 16 | 16 | 6.9 | 14
31 | C=CCN(NC(=O)NCCCN1CCN(c2ccccc2OC)CC1)c1ccc(OC)cc1 | 180 | 340 | 660 | 61 | 3 | 5.6 | 11
32 | COc1ccccc1N1CCN(CCCCNC(=O)/N=N/c2ccc(F)cc2)CC1 |  |  | 3.1 |  | 0.4 | 0.36 | 0.033
33 | COc1ccccc1N1CCN(CCCNC(=O)NN(Cc2ccc(C#N)cc2)c2ccc(F)cc2)CC1 | 210 | 120 | 640 | 15 | 14 | 8 | 43
34 | O=C(NCCN1CCN(c2ccc(I)cc2)CC1)NN(Cc1ccccc1)c1ccccc1 | 490 | 510 | 1800 | 44 | 11 | 12 | 38
35 | COc1ccccc1N1CCN(CCCCNC(=O)NN(Cc2ccccc2)c2ccc(F)cc2)CC1 | 160 | 94 | 76 | 4.4 | 36 | 21 | 17
